Tests used:
trypsin [1] = target: T1, trypsin (Bos taurus, UniProt P00760); type: biochemical; details: pH 7.2
T1 sequence (P00760 24-246): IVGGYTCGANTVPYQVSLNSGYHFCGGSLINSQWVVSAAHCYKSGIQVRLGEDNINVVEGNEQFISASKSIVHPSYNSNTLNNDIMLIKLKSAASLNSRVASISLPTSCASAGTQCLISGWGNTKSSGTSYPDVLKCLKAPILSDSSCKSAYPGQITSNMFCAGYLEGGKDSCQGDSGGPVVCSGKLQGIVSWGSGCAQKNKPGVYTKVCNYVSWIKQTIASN
Summary of the method: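 Trypsin (78% active by p-nitrophenyl p-guanidobenzoate titration) hydrolysing α-N-benzoyl-L-arginine-p-nitroanilide at 25 °C, [S0] ≪ KM, in 0.1 M buffers (potassium phosphate at pH 7.2; sodium acetate at pH 5.0). At pH 7.2: 88.0 μM substrate, 0.17 μM trypsin, 3.3% DMSO. Inhibitor was added last. Initial rates were taken within 0.5–1 min and fitted to d[P]/dt = vo·Ki/([I]+Ki), ≥3 determinations. Effective molarity = KHK(obs)/KH1.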

[2] = 13C NMR of stability / Schiff base formation by the free glyoxal inhibitor; type: physicochemical
[3] = Hydration constants by quantitative 13C NMR; type: physicochemical; details: pH 3.0, 13C NMR
trypsin [4] = target: T1, trypsin; test: 13C NMR of trypsin catalysed breakdown of bound glyoxal inhibitor; type: biochemical; details: pH 7.2, in the presence of trypsin

SMILES: NC(N)=NCCC[C@H](NC(=O)OCc1ccccc1)C(=O)O [Z-Arg-COOH]
- Tighter binding than Z-Lys-COOH (trypsin [1]): ~ 2 fold

SMILES: NCCCC[C@H](NC(=O)OCc1ccccc1)[13C](=O)C=O [Z-Lys-^13COCHO]
- Half life of Schiff base formation allowing for pH 7.0 instead of 7.2 ([2]; corrected to pH 7.2): 14.5 h
- Half life of Schiff base formation ([2]; pH 7.0): 23.0 h
- 1st order rate constant of Schiff base formation ([2]; pH 7.0, 25 °C, 20 mM potassium phosphate buffer): 0.030±0.004 h^−^1

SMILES: NCCCC[C@H](NC(=O)OCc1ccccc1)C(=O)[13CH]=O [Z-Lys-CO^13CHO]
- Stability of NMR signals ([2]; pH 3.0, 64 h at 25 °C): no change in the intensity of the NMR signals
- t1/2 of decrease of inhibitor signals on storage ([2]; pH 3, storage ~1 year): 1850 ± 228 h
- Half life of Schiff base formation ([2]; pH 7.2, 25 °C): 11.2 h
- 1st order rate constant of Schiff base formation ([2]; pH 7.2, 25 °C, 20 mM potassium phosphate buffer): 0.062 ± 0.016 h⁻¹
- Half life of Schiff base formation ([2]; pH 10.4): 0.15 h
- 1st order rate constant of Schiff base formation ([2]; pH 10.4, 20 mM sodium bicarbonate buffer): 4.7 ± 0.7 h⁻¹
- KH1obs, glyoxal aldehyde carbon [3]: 97±7
- t1/2 of conversion of trypsin-bound inhibitor to α-hydroxycarboxylic acid (trypsin [4]): 2.9 h

— PMC5600458 (Biochemistry and Biophysics Reports, 2016)
